In ChEMBL document CHEMBL1147722, “Discovery of proline sulfonamides as potent and selective hepatitis C virus NS5b polymerase inhibitors. Evidence for a new NS5b polymerase binding site” (J Med Chem, 2006) one finds IC50, Papp and Papp A→B data, which are given here for 19 compounds.

The target in series [1] is RNA-directed RNA polymerase (Hepacivirus hominis, UniProt O39930). The experiment in a line: Inhibition of HCV NS5B RNA dependent RNA polymerase.
A short description of series [2]: Permeability at pH 7.4 by PAMPA assay. The series is classed as ADME. Particulars: read-out: permeability. On the technique in general: PAMPA measures passive passage across an artificial lipid membrane.
Series [3] is described as follows: Permeability from apical to basolateral side of the Caco-2 cell. The series is classed as ADME, cell-based. Particulars: human, read-out: permeability.
Series [4] has as its system Vero. The experiment in a line: Cytotoxicity against Vero cell line. It counts as functional, cell-based. Particulars: Chlorocebus sabaeus. The method, boiled down: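 Cytotoxicity read by MTS assay on actively growing cells: Vero cells for line 1, clone A cells for line 2. IC50 was determined in each assay.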
For series [5], the target named is Human immunodeficiency virus type 1 reverse transcriptase (Human immunodeficiency virus 1, UniProt Q72547). The experiment in a line: Inhibition of HIV reverse transcriptase.
For series [6], the target named is NS3 (Hepatitis C virus, UniProt A3EZJ3). The experiment in a line: Inhibition of HCV helicase. The arrangement: species or system Hepacivirus hominis.
NS3, sequence (A3EZJ3 whole entry): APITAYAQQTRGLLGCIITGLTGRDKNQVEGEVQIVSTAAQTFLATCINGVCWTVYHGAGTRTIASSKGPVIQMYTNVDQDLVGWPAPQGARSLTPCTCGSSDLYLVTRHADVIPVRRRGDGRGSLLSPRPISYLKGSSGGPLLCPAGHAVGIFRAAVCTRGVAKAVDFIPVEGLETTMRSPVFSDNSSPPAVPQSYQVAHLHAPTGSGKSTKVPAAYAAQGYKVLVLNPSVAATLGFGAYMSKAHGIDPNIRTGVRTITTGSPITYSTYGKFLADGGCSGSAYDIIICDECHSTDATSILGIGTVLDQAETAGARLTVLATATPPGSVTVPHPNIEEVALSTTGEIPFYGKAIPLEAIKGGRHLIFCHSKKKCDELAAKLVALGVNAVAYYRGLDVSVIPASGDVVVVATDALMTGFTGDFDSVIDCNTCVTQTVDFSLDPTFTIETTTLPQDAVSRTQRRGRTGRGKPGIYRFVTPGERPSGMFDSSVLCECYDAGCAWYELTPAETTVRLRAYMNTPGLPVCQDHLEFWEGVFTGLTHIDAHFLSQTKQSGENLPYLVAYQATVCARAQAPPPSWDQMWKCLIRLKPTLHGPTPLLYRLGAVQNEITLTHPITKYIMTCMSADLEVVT
Series [7] addresses DNA polymerase beta (Homo sapiens, UniProt P06746). The experiment in a line: Inhibition of human polymerase beta.

Bounds are passed on as bounds.

RNA-directed RNA polymerase, sequence (O39930 whole entry): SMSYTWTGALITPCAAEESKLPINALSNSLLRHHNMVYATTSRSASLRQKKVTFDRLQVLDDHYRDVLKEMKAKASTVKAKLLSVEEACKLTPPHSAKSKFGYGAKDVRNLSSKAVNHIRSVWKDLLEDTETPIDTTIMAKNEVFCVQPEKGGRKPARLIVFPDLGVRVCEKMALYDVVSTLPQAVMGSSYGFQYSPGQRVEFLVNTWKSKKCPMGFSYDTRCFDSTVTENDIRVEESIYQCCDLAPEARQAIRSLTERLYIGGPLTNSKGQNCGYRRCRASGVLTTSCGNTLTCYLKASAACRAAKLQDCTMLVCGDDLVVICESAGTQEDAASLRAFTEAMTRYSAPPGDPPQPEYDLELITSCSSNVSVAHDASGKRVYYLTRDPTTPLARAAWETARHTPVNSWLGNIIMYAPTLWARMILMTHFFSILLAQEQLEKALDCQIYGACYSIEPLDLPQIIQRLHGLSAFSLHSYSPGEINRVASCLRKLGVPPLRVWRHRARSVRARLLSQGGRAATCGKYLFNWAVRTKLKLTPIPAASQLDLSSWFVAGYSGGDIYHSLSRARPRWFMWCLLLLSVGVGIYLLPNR

Consider `O=C(O)[C@@H]1CCCN1S(=O)(=O)c1cc(Cl)c(Cl)c(Cl)c1O`, for which the 50% inhibitory concentration (IC50) is 0.08 µM in series [1] and greater than 100 µM in series [4]. Further, in series [2], the Papp worked out at 0.02 ×10⁻⁶ cm/s. Also, the Papp A→B in series [3] was found to be 0.4 ×10⁻⁶ cm/s.
For `Cc1cc(NC(=O)c2ccccc2)c(S(=O)(=O)N2CCC[C@H]2C(=O)O)cc1Cl`, the IC50 in series [1] was greater than 20 µM.
On the same count and under the same terms, the same measure for `Nc1ccccc1S(=O)(=O)N1CCC[C@H]1C(=O)O`: greater than 20 µM.
The compound `O=C(O)[C@H]1CCCN1S(=O)(=O)c1cc(Cl)cc(Cl)c1O` came in with an IC50 in series [1] of 7.9 µM.
Same read-out and setting: the same measure for `O=C(O)[C@@H]1CCCN1S(=O)(=O)c1cc(F)cc(Cl)c1O`: 2.1 µM; for `O=S(=O)(c1cc(Cl)cc(Cl)c1O)N1CCC[C@H]1c1nn[nH]n1`: 0.56 µM; for `COC(=O)[C@@H]1CCCN1S(=O)(=O)c1cc(Cl)cc(Cl)c1O`: greater than 20 µM.
On the same count and under the same terms, the value for `O=C(O)C1CSCN1S(=O)(=O)c1cc(Cl)cc(Cl)c1O` (single isomer, unassigned; 33) was 0.24 µM.
Same read-out and setting: the value for `O=C(O)[C@@H]1CCCN1S(=O)(=O)c1cc(Cl)cc(Br)c1O` was 0.26 µM.
In series [1], `O=S(=O)(c1cc(Cl)cc(Cl)c1O)N1CCCC1` displayed an IC50 of 4.8 µM.
The same measure, in the same setting: the value for `CC(=O)Nc1cc(C)c(Cl)cc1S(=O)(=O)N1CCC[C@H]1C(=O)O` was greater than 20 µM; that for `O=C(O)C1CSCN1S(=O)(=O)c1cc(Cl)cc(Cl)c1O` (single isomer, unassigned; 34) was 1.7 µM.
Take `Cc1cc(S(=O)(=O)N2CCC[C@H]2C(=O)O)c(N)cc1Cl`: the half-inhibitory concentration (IC50) is greater than 100 µM in series [5], greater than 75 µM in series [6] and greater than 100 µM in series [7].
Compound `O=C(O)[C@@H]1CCCCN1S(=O)(=O)c1cc(Cl)cc(Cl)c1O` returned a half-maximal inhibitory concentration (IC50) in series [1] of 2 µM.
Same read-out and setting: the value for `Cc1cc(N)c(S(=O)(=O)N2CCC[C@H]2C(=O)O)cc1Cl` was 5.95 µM.
Still for that read-out and setting: the same measure for `N#C[C@@H]1CCCN1S(=O)(=O)c1cc(Cl)cc(Cl)c1O`: 1.4 µM; for `O=C(O)[C@H]1CCCCN1S(=O)(=O)c1cc(Cl)cc(Cl)c1O`: 7.1 µM; for `O=C(O)[C@@H]1CCCN1S(=O)(=O)c1cc(Cl)cc(Cl)c1`: greater than 20 µM.
On the same count and under the same terms, the value for `O=C(O)[C@@H]1CCCN1S(=O)(=O)c1cc(Cl)cc(Cl)c1O` was 0.77 µM.

By IC50 is commonly meant the concentration needed to halve the response being measured.
